Active and inactive are the calls of the source. The rule behind the calls is not given here.
Experiments:
Rattus norvegicus [1] = test: Antiinflammatory activity against carrageenan-induced acute paw edema in albino rat assessed as reduction of edema at 20 mg/kg, po after 3 hrs relative to control; type: functional
In short: (§1)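 Groups of five rats (125–160 g) dosed with test compound; 30 min later 0.2 mL of 1% carrageenan in 0.9% NaCl injected subcutaneously into the plantar aponeurosis of the hind paw. Paw volume read by water plethysmometer at baseline and at 3 h. Mean increase compared with carrageenan-only control group (five rats); % inhibition = (1 − Gt/Gc) × 100.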

Rattus norvegicus [2] = test: Antiinflammatory activity against carrageenan-induced acute paw edema in albino rat assessed as reduction of edema at 40 mg/kg, po after 3 hrs relative to control; type: functional; in short: as §1
Rattus norvegicus [3] = test: Antiinflammatory activity against carrageenan-induced acute paw edema in albino rat assessed as reduction of edema at 80 mg/kg, po after 3 hrs relative to control; type: functional; in short: as §1
Rattus norvegicus [4] = test: Toxicity in albino rat with hyperemia assessed as ulcerogenic activity at 100 mg/kg, po after 5 hrs; type: organism-based; set-up: dose 100 mg/kg, route oral; settings: in vivo
In short: (§2)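 Groups of 10 rats (200–230 g) fasted 24 h, then given an oral dose of test compound; controls undosed. Killed 5 h after dosing. Stomach and small intestine examined under microscope for hyperaemia, epithelial shedding, petechiae, frank haemorrhage, and erosion or discrete ulceration with or without perforation; scored as % of animals affected.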

Rattus norvegicus [5] = test: Toxicity in albino rat with hyperemia assessed as ulcerogenic activity at 200 mg/kg, po after 5 hrs; type: organism-based; set-up: dose 200 mg/kg, route oral; settings: in vivo; in short: as §2
Rattus norvegicus [6] = test: Toxicity in albino rat with hyperemia assessed as ulcerogenic activity at 400 mg/kg, po after 5 hrs; type: organism-based; set-up: dose 400 mg/kg, route oral; settings: in vivo; in short: as §2
Rattus norvegicus [7] = test: Toxicity in albino rat assessed as ulcerogenic activity at 100 mg/kg, po after 5 hrs; type: organism-based; set-up: dose 100 mg/kg, route oral; settings: in vivo; in short: as §2
Rattus norvegicus [8] = test: Toxicity in albino rat assessed as ulcerogenic activity at 200 mg/kg, po after 5 hrs; type: organism-based; set-up: dose 200 mg/kg, route oral; settings: in vivo; in short: as §2
Rattus norvegicus [9] = test: Toxicity in albino rat assessed as ulcerogenic activity at 400 mg/kg, po after 5 hrs; type: organism-based; set-up: dose 400 mg/kg, route oral; settings: in vivo; in short: as §2
Oryctolagus cuniculus = species: Oryctolagus cuniculus; test: Inhibition of rabbit distal colon cyclooxygenase at 10 uM
In short: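 Microsomal fraction from rabbit distal colon mucosa, homogenized and washed in 0.1 M Tris pH 8.0, used fresh. Preincubated with test agent 10 min at 37 °C in Tris-HCl pH 8.0 with 2 mM reduced glutathione, 5 mM L-tryptophan and 1 µM hematin. Then 20 µM arachidonic acid with trace [1-14C]arachidonate added, 5 min at 37 °C. Stopped with cold ether/methanol/0.2 M citric acid. PGE2 separated by RP-HPLC and counted by scintillation; inhibition vs paired controls.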

[10] = biological target: Phospholipase A2 (Rattus norvegicus) (UniProt P04055); test: Inhibition of rat PLA2 using [14C]oleate labeled autoclaved Escherichia coli at 10 ug
Chain of Phospholipase A2 (Rattus norvegicus) (P04055 whole entry): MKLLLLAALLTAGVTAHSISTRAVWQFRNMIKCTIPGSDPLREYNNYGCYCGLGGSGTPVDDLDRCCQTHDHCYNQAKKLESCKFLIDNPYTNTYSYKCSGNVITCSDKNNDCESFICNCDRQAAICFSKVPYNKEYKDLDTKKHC
In short: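 Enzyme amount set for 10–15% hydrolysis over 60 min at 37 °C. Stopped with 2.0 N HCl plus fatty-acid-free BSA, centrifuged at 20,000g for 5 min. Released [14C]oleic acid in the supernatant counted by liquid scintillation.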

[11] = Toxicity in po dosed albino mouse; type: organism-based; settings: in vivo, read-out: ALD50
In short: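 Albino mice (25–30 g), in groups of 10, were given test compound at several dose levels. Percent mortality in each group was recorded 24 h after dosing. The approximate 50% lethal dose (ALD50) was calculated by Smith's method.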

Rattus norvegicus [12] = test: Antiinflammatory activity against carrageenan-induced acute paw edema in po dosed albino rat assessed as reduction of edema; type: functional; in short: as §1

SMILES	inhibition in vivo at 20 mg/kg (Rattus norvegicus [1]) [%]	inhibition in vivo at 40 mg/kg (Rattus norvegicus [2]) [%]	inhibition in vivo at 80 mg/kg (Rattus norvegicus [3]) [%]	Activity (Rattus norvegicus [4]) [%]	Activity (Rattus norvegicus [5]) [%]	Activity (Rattus norvegicus [6]) [%]	Activity (Rattus norvegicus [7]) [%]	Activity (Rattus norvegicus [8]) [%]	Activity (Rattus norvegicus [9]) [%]	inhibition (Oryctolagus cuniculus) [%]	inhibition [10] [%]	LD50 [11] [mg/kg]	ED50 (Rattus norvegicus [12]) [mg/kg]	Activity (Oryctolagus cuniculus)
COc1cc(OC)nc(Oc2ccc(C)cc2C(=O)c2ccc(C)cc2)n1	20.2	45.8	55.3	50	70	100	20	30	40	87	10	> 1000	60.2	–
COc1cc(OC)nc(Oc2ccc(F)cc2C(=O)c2ccc(C)cc2)n1	19.4	29.1	58.2	70	90	100	10	20	40	40	20	> 1000	62.5	–
COc1cc(OC)nc(Oc2ccc(F)cc2C(=O)c2ccc(Cl)cc2)n1	29.9	48.6	88.6	30	60	90	10	20	12	–	60	> 1000	51.2	inactive
CCCCC1C(=O)N(c2ccccc2)N(c2ccccc2)C1=O [PHENYLBUTAZONE]	29.6	34.1	51.9	30	60	90	30	60	90	89	85	–	–	–
COc1cc(OC)nc(Oc2ccc(C)cc2C(=O)c2ccc(Cl)cc2)n1	11.5	21.5	45.5	20	40	60	40	50	80	–	80	> 1000	77.5	inactive
COc1cc(OC)nc(Oc2ccc(Cl)cc2C(=O)c2ccc(Cl)cc2)n1	13.4	29.5	58.7	40	60	100	10	20	40	20	40	> 1000	78.3	–
CC(=O)Oc1ccccc1C(=O)O [ASPIRIN]	29.9	38.8	61.4	30	60	90	80	90	90	99	90	–	–	–
COc1cc(OC)nc(Oc2ccc(Br)cc2C(=O)c2ccc(Cl)cc2)n1	13.7	33.2	57.7	50	70	90	5	10	15	70	30	> 1000	77.2	–
